# How the values were obtained:
# Enterococcus faecium [1] = test: Antibacterial activity against vancomycin-resistant Enterococcus faecium by broth liquid microdilution method; type: functional
# Outline: (§1)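 Isolates were identified on an automated MicroScan WalkAway 96 system. Susceptibility was tested by broth microdilution following CLSI guidelines. MIC was taken as the lowest concentration giving complete inhibition of bacterial growth. S. aureus ATCC 29213 served as the control strain.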
# Staphylococcus aureus [2] = test: Antibacterial activity against Staphylococcus aureus ATCC 29213 by broth liquid microdilution method; type: functional; outline: as §1
# Staphylococcus aureus [3] = test: Antibacterial activity against methicillin-resistant Staphylococcus aureus by broth liquid microdilution method; type: functional; outline: as §1
# Enterococcus faecalis [4] = test: Antibacterial activity against linezolid-resistant Enterococcus faecalis by broth liquid microdilution method; type: functional; outline: as §1
# Staphylococcus aureus [5] = test: Antibacterial activity against methicillin-sensitive Staphylococcus aureus by broth liquid microdilution method; type: functional; outline: as §1
# Enterococcus faecium [6] = test: Antibacterial activity against vancomycin-resistant Enterococcus faecium clinical isolates by broth liquid microdilution method; type: functional; outline: as §1
# Enterococcus faecalis [7] = test: Antibacterial activity against linezolid-resistant Enterococcus faecalis clinical isolates by broth liquid microdilution method; type: functional; outline: as §1
# Staphylococcus aureus [8] = test: Antibacterial activity against methicillin-resistant Staphylococcus aureus clinical isolates by broth liquid microdilution method; type: functional; outline: as §1
# [9] = target: T1, MAO-A (amine oxidase [flavin-containing] A) (Homo sapiens, UniProt P21397); test: Inhibition of recombinant human MAOA expressed in baculovirus infected Sf9 insect cells at 30 uM using luciferin derived substrate pretreated for 15 mins followed by substrate addition and measured after 60 mins by luminescence assay relative to control; settings: probe luciferin derived substrate
# T1 sequence (P21397 whole entry): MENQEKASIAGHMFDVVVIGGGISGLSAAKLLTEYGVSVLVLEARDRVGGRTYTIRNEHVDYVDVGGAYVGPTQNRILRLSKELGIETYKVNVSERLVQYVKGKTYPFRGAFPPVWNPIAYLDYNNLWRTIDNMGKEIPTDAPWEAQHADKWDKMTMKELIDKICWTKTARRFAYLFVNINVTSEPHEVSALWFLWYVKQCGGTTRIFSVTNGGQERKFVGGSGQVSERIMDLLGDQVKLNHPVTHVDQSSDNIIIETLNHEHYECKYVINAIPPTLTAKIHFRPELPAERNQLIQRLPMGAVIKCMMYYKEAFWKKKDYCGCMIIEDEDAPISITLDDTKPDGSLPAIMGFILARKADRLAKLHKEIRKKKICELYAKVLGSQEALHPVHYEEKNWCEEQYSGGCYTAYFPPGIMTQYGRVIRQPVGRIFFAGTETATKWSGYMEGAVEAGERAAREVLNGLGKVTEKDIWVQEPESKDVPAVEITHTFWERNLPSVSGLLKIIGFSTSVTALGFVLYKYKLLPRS
# Outline: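 Human recombinant MAO-A with MAO-Glo luminescent kit. Compounds in DMSO (final 1% DMSO) preincubated with enzyme 15 min at room temperature, then luciferin derivative substrate added and reacted 60 min at room temperature. Luciferase detection reagent added for 20 min before luminescence read. Buffer replacing enzyme served as 100% inhibition control and DMSO as no-inhibition control; percent inhibition calculated against both.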
# Staphylococcus aureus [10] = test: Antibacterial activity against methicillin-sensitive Staphylococcus aureus clinical isolates by broth liquid microdilution method; type: functional; outline: as §1
Structure (SMILES),MIC (Enterococcus faecium [1]) [µg/mL],MIC (Staphylococcus aureus [2]) [µg/mL],MIC (Staphylococcus aureus [3]) [µg/mL],MIC (Enterococcus faecalis [4]) [µg/mL],MIC (Staphylococcus aureus [5]) [µg/mL],further results
COC(=O)N1CCN(/N=C/c2ccc(-c3ccc(N4C[C@H](CNC(C)=O)OC4=O)cc3F)cc2)CC1,0.125,0.125,0.125,0.125,0.125,–
CC(=O)NC[C@H]1CN(c2ccc(-c3ccc(/C=N/N4CCN(C(=O)c5ccc(C(F)(F)F)cc5)CC4)cc3)c(F)c2)C(=O)O1,0.125,0.125,0.125,0.125,0.125,–
CC(=O)NC[C@H]1CN(c2ccc(-c3ccc(/C=N/N4CCN(C(=O)C(F)(F)F)CC4)cc3)c(F)c2)C(=O)O1,0.125,0.125,0.125,0.125,0.125,–
C=CCN1CCN(/N=C/c2ccc(-c3ccc(N4C[C@H](CNC(C)=O)OC4=O)cc3F)cc2)CC1,0.125,0.5,0.125,0.125,0.125,–
CC(=O)NC[C@H]1CN(c2ccc(-c3ccc(/C=N/N4CCN(C(=O)c5cccnc5)CC4)cc3)c(F)c2)C(=O)O1,0.125,0.125,0.125,0.125,0.125,–
CC(=O)NC[C@H]1CN(c2ccc(-c3ccc(/C=N/N4CCN(C(=O)c5ccc(Br)cc5)CC4)cc3)c(F)c2)C(=O)O1,0.125,0.125,0.125,0.125,0.125,–
CC(=O)NC[C@H]1CN(c2ccc(-c3ccc(/C=N/N4CCN(C(=O)c5cccs5)CC4)cc3)c(F)c2)C(=O)O1,0.5,0.125,0.25,0.5,0.25,–
CC(=O)NC[C@H]1CN(c2ccc(-c3ccc(/C=N/N4CCN(S(C)(=O)=O)CC4)cc3)c(F)c2)C(=O)O1,2,1,0.5,0.5,1,–
CC(=O)NC[C@H]1CN(c2ccc(-c3ccc(/C=N/N4CCS(=O)(=O)CC4)cc3)c(F)c2)C(=O)O1,0.25,0.25,0.25,0.25,0.25,–
COc1ccccc1C(=O)N1CCN(/N=C/c2ccc(-c3ccc(N4C[C@H](CNC(C)=O)OC4=O)cc3F)cc2)CC1,0.125,0.5,0.125,0.125,0.0675,–
CC(=O)NC[C@H]1CN(c2ccc(-c3ccc(/C=N/N4CCN(C(=O)c5ccc(Cl)cc5)CC4)cc3)c(F)c2)C(=O)O1,0.25,0.0675,0.0675,0.25,0.0675,–
CC(=O)NC[C@H]1CN(c2ccc(-c3ccc(CNCc4cnn[nH]4)cc3)c(F)c2)C(=O)O1 [RADEZOLID],0.5,0.5,0.5,0.5,0.5,–
CC(=O)NC[C@H]1CN(c2ccc(-c3ccc(/C=N/N4CCN(C(=O)N(C)C)CC4)cc3)c(F)c2)C(=O)O1,0.25,0.0675,0.0675,0.25,0.0675,–
COc1cccc(C(=O)N2CCN(/N=C/c3ccc(-c4ccc(N5C[C@H](CNC(C)=O)OC5=O)cc4F)cc3)CC2)c1,1,0.25,0.25,1,0.25,–
CC(=O)NC[C@H]1CN(c2ccc(-c3ccc(/C=N/N4CCNCC4)cc3)c(F)c2)C(=O)O1,0.25,0.0675,0.0675,0.25,0.0675,"MIC (Enterococcus faecium [6]): 0.0625 to 0.5 µg/mL; MIC50 (Enterococcus faecium [6]): 0.25 µg/mL; MIC90 (Enterococcus faecium [6]): 0.5 µg/mL; MIC (Enterococcus faecalis [7]): 0.0625 to 0.25 µg/mL; MIC50 (Enterococcus faecalis [7]): 0.25 µg/mL; MIC90 (Enterococcus faecalis [7]): 0.25 µg/mL; MIC50 (Staphylococcus aureus [8]): 0.125 µg/mL; MIC90 (Staphylococcus aureus [8]): 0.25 µg/mL; inhibition at 1 h, 30 µM [9]: 84%; MIC (Staphylococcus aureus [10]): 0.0625 to 0.25 µg/mL; MIC50 (Staphylococcus aureus [10]): 0.125 µg/mL; MIC90 (Staphylococcus aureus [10]): 0.25 µg/mL"
CCC(=O)N1CCN(/N=C/c2ccc(-c3ccc(N4C[C@H](CNC(C)=O)OC4=O)cc3F)cc2)CC1,0.125,0.125,0.125,0.125,0.125,–

# — ChEMBL document CHEMBL4265926, “Synthesis and antibacterial activity evaluation of novel biaryloxazolidinone analogues containing a hydrazone moiety as promising antibacterial agents” (Eur J Med Chem, 2018)
